Reference: ChEMBL document CHEMBL1156117, “Anti-trypanosomatid benzofuroxans and deoxygenated analogues: synthesis using polymer-supported triphenylphosphine, biological evaluation and mechanism of action studies” (Eur J Med Chem, 2009)
Calls of active or inactive are those of the source. The rule behind the calls is not given here.

How the values were obtained:
[1] = Selectivity index, ratio of IC50 for mouse J774 macrophages to IC50 for Trypanosoma cruzi Tulahuen 2 epimastigotes
Trypanosoma cruzi [2] = assay: Antitrypanosomal activity against Trypanosoma cruzi CL Brener epimastigotes assessed as parasite viability after 5 days by MTT assay; format: functional, organism-based; settings: 120 h
Method in brief: (§1)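 Promastigotes (L. braziliensis, L. pifanoi) grown at 28 °C in axenic RPMI with 5% FBS. T. cruzi CL Brener epimastigotes grown in BHI-tryptose with 5% foetal serum. 24-well plates, 1 mL/well, seeded from exponential-phase culture. Compounds in DMSO, added at several concentrations (0.5–50.0) and kept 5 days. Then MTT 0.4 mg/mL for 3 h at 37 °C. Formazan dissolved in DMSO, OD595 read. Triplicate per concentration, six growth controls. Cytotoxicity % calculated against growth and medium blanks, IC50 derived.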

Trypanosoma cruzi [3] = assay: Antitrypanosomal activity against Trypanosoma cruzi Tulahuen 2 epimastigotes assessed as parasite growth inhibition after 5 days; format: functional, organism-based
Method in brief: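 Tulahuen 2 epimastigotes grown at 28 °C in BHI-tryptose with 5% foetal calf serum. Late-log cells seeded at 3×10⁶/mL in 24-well plates with compound from DMSO stock (final DMSO ≤0.8%; control 0.8% DMSO). A610 read at day 0 and day 5. Growth inhibition calculated from the corrected absorbance ratio to control; IC50 is the concentration giving 50% of the control ratio.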

J774 = assay: Cytotoxicity against mouse J774 macrophages after 48 hrs by MTT assay; format: cell-based
Method in brief: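 Exposed to compounds (1.0–400.0) for 48 h, washed with PBS, then MTT 0.4 mg/mL for 3 h. Formazan dissolved in DMSO, OD595 read. Triplicate per concentration, six growth controls. % cytotoxicity calculated against blanks.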

Trypanosoma cruzi [4] = assay: Inhibition of Trypanosoma cruzi Tulahuen 2 mitochondrial dehydrogenase at 20 uM after 120 mins by MTT assay relative to control
Method in brief: (§2)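 10⁶ parasites/well (T. cruzi Tulahuen 2 or Y epimastigotes, or L. braziliensis LTB300 promastigotes) in 500 µL medium with 20 µM compound, at 28 °C for up to 240 min; untreated duplicate wells served as time-matched controls. MTT (5 mg/mL stock in PBS) added for 2 h, stopped with acidic isopropanol, A570 read. Activity expressed as % of untreated parasites.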

Trypanosoma cruzi [5] = assay: Antitrypanosomal activity against Trypanosoma cruzi epimastigotes; format: functional, organism-based
Leishmania braziliensis [6] = assay: Inhibition of Leishmania braziliensis MHOM/BR/00/LTB300 promastigotes mitochondrial dehydrogenase at 20 uM by MTT assay relative to control; settings: TDE = time-dependent effect
Method in brief: as §2

Leishmania braziliensis [7] = assay: Antileishmanial activity against Leishmania braziliensis MHOM/BR/00/LTB300 promastigotes assessed as parasite viability after 5 days by MTT assay; format: functional, organism-based; settings: MHOM/BR/00/LTB300, 120 h
Method in brief: as §1

[8] = target: Cruzipain (Trypanosoma cruzi) (UniProt P25779); assay: Inhibition of Trypanosoma cruzi cruzipain at 100 uM
Sequence of Cruzipain (Trypanosoma cruzi) (P25779 123-467 limits assumed): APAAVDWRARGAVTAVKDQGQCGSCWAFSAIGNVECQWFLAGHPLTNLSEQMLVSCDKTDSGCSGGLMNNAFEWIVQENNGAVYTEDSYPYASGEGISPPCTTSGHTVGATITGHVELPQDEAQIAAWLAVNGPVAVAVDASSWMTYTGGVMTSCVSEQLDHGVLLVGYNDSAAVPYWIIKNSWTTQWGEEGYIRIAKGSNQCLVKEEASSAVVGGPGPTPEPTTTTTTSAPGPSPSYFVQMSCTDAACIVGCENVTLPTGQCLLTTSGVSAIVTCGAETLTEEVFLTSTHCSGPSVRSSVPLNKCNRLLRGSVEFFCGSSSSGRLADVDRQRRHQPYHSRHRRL

[9] = target: Cruzipain (Trypanosoma cruzi) (UniProt P25779); assay: Inhibition of Trypanosoma cruzi cruzipain at 25 uM
[10] = target: Cruzipain (Trypanosoma cruzi) (UniProt P25779); assay: Inhibition of Trypanosoma cruzi cruzipain at 50 uM
Trypanosoma cruzi [11] = assay: Induction of free radical production Trypanosoma cruzi microsomal fraction at 1 mM using DMPO and FXN spin trapping by ESR spectroscopic analysis; format: functional; settings: Microsome
Method in brief: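 T. cruzi microsomal fraction at 4 mg protein/mL, in 20 mM phosphate buffer pH 7.4 with 1 mM NADPH, 1 mM EDTA and 100 mM DMPO or FXN spin trap. Compound added at 1 mM final, dissolved in spectroscopy-grade DMF. Radical adducts detected by ESR.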

Leishmania pifanoi = assay: Antileishmanial activity against Leishmania pifanoi MHOM/VE/57/LV135 promastigotes assessed as parasite viability after 5 days by MTT assay; format: functional, organism-based; settings: MHOM/VE/57/LV135, 120 h
Method in brief: as §1

Trypanosoma cruzi [12] = assay: Inhibition of Trypanosoma cruzi Y mitochondrial dehydrogenase at 20 uM after 120 mins by MTT assay relative to control
Method in brief: as §2

[13] = Trypanosoma cruzi, Tulahuen 2, 120 h

Structure (SMILES) | Selectivity Index [1] | IC50 (Trypanosoma cruzi [2]) [µM] | IC50 (Trypanosoma cruzi [3]; [13]) [µM] | IC50 (J774; Mus musculus, J774, 48 h) [µM] | also measured
[O-][n+]1onc2ccc(/C=C/[S+]([O-])c3ccc(Cl)cc3)cc21 (configuration not stated) | 4 | 6.7 | 5.5 | 18 | 
O=C(/C=C/c1ccc2no[n+]([O-])c2c1)c1ccc([N+](=O)[O-])cc1 | 13.3 |  | 2.4 | 32 | 
C=CS(=O)(=O)Cc1ccc2no[n+]([O-])c2c1 |  |  |  |  | inhibition (Trypanosoma cruzi [4]): 58.5%; IC50 (Trypanosoma cruzi [5]): 14600 nM; Activity (Leishmania braziliensis [6]): tde; IC50 (Leishmania braziliensis [7]): 16.8 µM
O=S(=O)(/C=C\c1ccc2no[n+]([O-])c2c1)c1ccc(Cl)cc1 |  | 2.3 | 1.3 |  | 
O=S(=O)(/C=C\c1ccc2no[n+]([O-])c2c1)c1ccc(F)cc1 |  | 2.9 | 2.7 |  | inhibition [8]: 0%; inhibition [9]: 0%; inhibition [10]: 0%; Activity (Trypanosoma cruzi [11]): Active
O=S(=O)(/C=C/c1ccc2no[n+]([O-])c2c1)c1ccccc1 (stereo in doubt; 25) | 3.1 |  |  |  | IC50 (J774; j774): 78 µM
[O-][n+]1onc2ccc(/C=C\c3ccccc3)cc21 |  |  |  |  | IC50 (Trypanosoma cruzi [5]): 7000 nM
O=S(=O)(/C=C\c1ccc2no[n+]([O-])c2c1)c1ccccc1 | 10 |  |  | 11 | IC50 (Trypanosoma cruzi [5]): 1100 nM; IC50 (Leishmania braziliensis [7]): 10.8 µM
Cc1ccc(S(=O)(=O)/C=C/c2ccc3no[n+]([O-])c3c2)cc1 | 1.1 | 9.6 | 4.3 | 8 | 
[O-][n+]1onc2ccc(/C=C/[S+]([O-])c3ccc(F)cc3)cc21 (configuration not stated) |  | 6.2 | 4.5 |  | 
O=S(=O)(C=Cc1ccc2no[n+]([O-])c2c1)c1ccc(Cl)cc1 |  |  |  |  | inhibition (Trypanosoma cruzi [4]): 4%
Cc1ccc(S(=O)(=O)/C=C\c2ccc3no[n+]([O-])c3c2)cc1 |  | 5.1 | 3.6 |  | 
[O-][n+]1onc2ccc(/C=C\[S+]([O-])c3ccc(Cl)cc3)cc21 (configuration not stated) | 6.3 | 4.7 | 2.7 | 10 | 
[O-][n+]1onc2ccc(/C=C\[S+]([O-])c3ccc(F)cc3)cc21 (configuration not stated) |  | 3.2 | 1.6 |  | 
O=S(=O)(/C=C/c1ccc2no[n+]([O-])c2c1)c1ccc(Cl)cc1 |  | 4.8 | 4.8 |  | 
[O-][n+]1onc2ccc(/C=C/Sc3ccccc3)cc21 |  |  |  |  | IC50 (Trypanosoma cruzi [5]): 2600 nM; IC50 (Leishmania pifanoi): 4.3 µM; IC50 (Leishmania braziliensis [7]): 1.5 µM
O=C(/C=C/c1ccc2no[n+]([O-])c2c1)c1ccc(Cl)cc1 | 1.1 |  | 25 | 28 | 
[O-][n+]1onc2ccc(C=CSc3ccccc3)cc21 | 10 |  |  | 30 | inhibition (Trypanosoma cruzi [4]): 14.5%
Cc1ccc(S/C=C/c2ccc3no[n+]([O-])c3c2)cc1 |  | 4.7 | 1.9 |  | 

Structure (SMILES) | Selectivity Index [1] | IC50 (Trypanosoma cruzi [2]) [µM] | IC50 (Trypanosoma cruzi [3]; [13]) [µM] | IC50 (J774; Mus musculus, J774, 48 h) [µM] | also measured
O=C(/C=C/c1ccc2nonc2c1)c1ccccc1 | 1.1 |  | 97 | 102 | 
O=S(=O)(/C=C/c1ccc2no[n+]([O-])c2c1)c1ccccc1 (stereo in doubt; 4E) [listing 1 of 2 here] |  |  |  |  | Activity (Leishmania braziliensis [6]): tde; inhibition (Trypanosoma cruzi [12]): 25%
[O-][n+]1onc2ccc(/C=C\[S+]([O-])c3ccccc3)cc21 (configuration not stated) | 20 |  |  | 14 | IC50 (Trypanosoma cruzi [5]): 700 nM; Activity (Leishmania braziliensis [6]): tde; inhibition (Trypanosoma cruzi [12]): 25%; IC50 (Leishmania braziliensis [7]): 4.6 µM
[O-][n+]1onc2ccc(/C=C/c3ccccc3)cc21 |  |  |  |  | IC50 (Trypanosoma cruzi [5]): 10700 nM
O=C(/C=C/c1ccc2nonc2c1)c1ccc([N+](=O)[O-])cc1 | <1.3 |  | > 100 | 131 | 
O=C(/C=C/c1ccc2nonc2c1)c1ccc(Cl)cc1 | <2.5 |  | > 100 | 251 | 
Cc1ccc([S+]([O-])/C=C/c2ccc3no[n+]([O-])c3c2)cc1 (configuration not stated) |  | 6 | 4.6 |  | 
O=C(/C=C/c1ccc2no[n+]([O-])c2c1)c1ccccc1 | 9.4 |  | 5 | 47 | inhibition (Trypanosoma cruzi [4]): 21.8%; inhibition [8]: 0%; inhibition [9]: 0%; inhibition [10]: 0%
[O-][n+]1onc2ccc(/C=C\Sc3ccc(Cl)cc3)cc21 |  | 2.8 | 4.2 |  | 
O=S(=O)(C=Cc1ccc2no[n+]([O-])c2c1)c1ccc(F)cc1 |  |  |  |  | inhibition (Trypanosoma cruzi [4]): 17.6%
COc1ccc(C(=O)/C=C/c2ccc3no[n+]([O-])c3c2)cc1 (stereo in doubt; 11) | 7.6 |  |  |  | inhibition [8]: 13%; IC50 (Trypanosoma cruzi [3]): 4.1 µM; IC50 (J774; j774): 31 µM
[O-][n+]1onc2ccc(/C=C\Sc3ccc(F)cc3)cc21 |  | 5.9 | 12 |  | IC50 (Leishmania pifanoi): 4.5 µM; IC50 (Leishmania braziliensis [7]): 1.7 µM; Activity (Trypanosoma cruzi [11]): Active
[O-][n+]1onc2ccc(/C=C/Sc3ccc(F)cc3)cc21 | 7 | 5.5 | 5 | 35 | IC50 (Leishmania pifanoi): 4.3 µM; IC50 (Leishmania braziliensis [7]): 4.3 µM; Activity (Trypanosoma cruzi [11]): Active
O=S(=O)(/C=C/c1ccc2no[n+]([O-])c2c1)c1ccc(F)cc1 |  | 6.3 | 7.5 |  | Activity (Trypanosoma cruzi [11]): Active
Cc1ccc([S+]([O-])/C=C\c2ccc3no[n+]([O-])c3c2)cc1 (configuration not stated) |  | 8.4 | 6.7 |  | 
[O-][n+]1onc2ccc(/C=C/[S+]([O-])c3ccccc3)cc21 (stereo in doubt; 3E) | 11.5 |  |  |  | IC50 (Trypanosoma cruzi [5]): 2600 nM; IC50 (Leishmania braziliensis [7]): 31.5 µM; IC50 (J774; j774): 30 µM
[O-][n+]1onc2ccc(/C=C/[S+]([O-])c3ccccc3)cc21 (stereo in doubt; 24) | >10 |  |  |  | IC50 (J774; j774): > 400 µM
Cc1ccc(S/C=C\c2ccc3no[n+]([O-])c3c2)cc1 |  | 4.1 | 4.2 |  | 
O=S(=O)(/C=C/c1ccc2no[n+]([O-])c2c1)c1ccccc1 (stereo in doubt; 4E) [listing 2 of 2 here] | 10 |  |  |  | IC50 (Trypanosoma cruzi [5]): 1600 nM; IC50 (Leishmania braziliensis [7]): 21.5 µM; IC50 (J774; j774): 16 µM
